Assay results as given in PMC9476207 (ACS Omega, 2022).

Columns and labels:
Test in all cases: NCI-60 single-dose antiproliferative screen
Format in all cases: cell-based
[1] = tested on: OVCAR-5; details: Homo sapiens, OVCAR-5, 48 h, read-out: growth percent
Procedure, shortened: (§1)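 NCI-60 protocol. Lines were grown in RPMI 1640 with 5% FBS and 2 mM L-glutamine, plated and incubated 24 h at 37 °C; time-zero plates were TCA-fixed. The test compound was dissolved in DMSO, diluted in medium with 50 μg/mL gentamicin and given once at a final 10^-5 M (DMSO control) for 48 h. Cells were fixed with cold TCA (1 h, 4 °C) and stained with 0.4% SRB in 1% acetic acid for 10 min. Dye was dissolved in 10 mM Trizma base and read at 515 nm. Growth percent was calculated from time-zero, test and control ODs.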

[2] = tested on: 786-0; details: Homo sapiens, 786-0, 48 h, read-out: growth percent
Procedure, shortened: as §1

[3] = tested on: MCF-7; details: Homo sapiens, MCF7, 48 h, read-out: growth percent
Procedure, shortened: as §1

[4] = tested on: HS 578T; details: Homo sapiens, 48 h, read-out: growth percent
Procedure, shortened: as §1

[5] = tested on: SF-539; details: Homo sapiens, SF-539, 48 h, read-out: growth percent
Procedure, shortened: (§2)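 Cells grown in RPMI 1640 with 5% FBS and 2 mM L-glutamine, plated and held 24 h at 37 °C; time-zero plates TCA-fixed. DMSO stocks were diluted in gentamicin-containing medium to a final 10^-5 M, with a DMSO-only control. Exposure 48 h, 5% CO2. Adherent cells TCA-fixed 1 h at 4 °C, stained with 0.4% SRB, solubilised in 10 mM Trizma base, read at 515 nm. Growth percent derived from ODtzero, ODtest and ODctrl.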

[6] = tested on: U251; details: Homo sapiens, U-251, 48 h, read-out: growth percent
Procedure, shortened: as §2

[7] = tested on: NCI-H522; details: Homo sapiens, NCI-H522, 48 h, read-out: growth percent
Procedure, shortened: as §1

[8] = tested on: RPMI-8226; details: Homo sapiens, RPMI-8226, 48 h, read-out: growth percent
Procedure, shortened: as §1

[9] = tested on: SN12C; details: Homo sapiens, 48 h, read-out: growth percent
Procedure, shortened: as §2

[10] = tested on: BT-549; details: Homo sapiens, BT-549, 48 h, read-out: growth percent
Procedure, shortened: as §1

[11] = tested on: SNB-75; details: Homo sapiens, SNB-75, 48 h, read-out: growth percent
Procedure, shortened: as §2

[12] = tested on: HOP-92; details: Homo sapiens, HOP-92, 48 h, read-out: growth percent
Procedure, shortened: as §1

[13] = tested on: T-47D; details: Homo sapiens, T47D, 48 h, read-out: growth percent
Procedure, shortened: as §2

[14] = tested on: MDA-MB-435; details: Homo sapiens, MDA-MB-435, 48 h, read-out: growth percent
Procedure, shortened: as §1

[15] = tested on: RXF 393; details: Homo sapiens, RXF 393, 48 h, read-out: growth percent
Procedure, shortened: as §1

[16] = tested on: KM12; details: Homo sapiens, KM12, 48 h, read-out: growth percent
Procedure, shortened: as §1

[17] = tested on: NCI-H23; details: Homo sapiens, NCI-H23, 48 h, read-out: growth percent
Procedure, shortened: as §1

[18] = tested on: SK-OV-3; details: Homo sapiens, SK-OV-3, 48 h, read-out: growth percent
Procedure, shortened: as §2

[19] = tested on: CCRF-CEM; details: Homo sapiens, 48 h, read-out: growth percent
Procedure, shortened: as §1

[20] = tested on: MALME-3M; details: Homo sapiens, 48 h, read-out: growth percent
Procedure, shortened: as §1

[21] = tested on: NCI/ADR-RES; details: Homo sapiens, 48 h, read-out: growth percent
Procedure, shortened: as §1

[22] = tested on: SK-MEL-2; details: Homo sapiens, SK-MEL-2, 48 h, read-out: growth percent
Procedure, shortened: as §2

[23] = tested on: DU-145; details: Homo sapiens, DU-145, 48 h, read-out: growth percent
Procedure, shortened: as §1

[24] = tested on: NCI-H322M; details: Homo sapiens, 48 h, read-out: growth percent
Procedure, shortened: as §1

[25] = tested on: SW-620; details: Homo sapiens, SW-620, 48 h, read-out: growth percent
Procedure, shortened: as §2

[26] = tested on: SK-MEL-5; details: Homo sapiens, SK-MEL-5, 48 h, read-out: growth percent
Procedure, shortened: as §2

[27] = tested on: SF-268; details: Homo sapiens, SF-268, 48 h, read-out: growth percent
Procedure, shortened: as §1

[28] = tested on: SR; details: Homo sapiens, 48 h, read-out: growth percent
Procedure, shortened: as §2

[29] = tested on: SK-MEL-28; details: Homo sapiens, SK-MEL-28, 48 h, read-out: growth percent
Procedure, shortened: as §2

[30] = tested on: MDA-MB-231 ATCC; details: Homo sapiens, MDA-MB-231, 48 h, read-out: growth percent
Procedure, shortened: as §1

[31] = tested on: LOX IMVI; details: Homo sapiens, 48 h, read-out: growth percent
Procedure, shortened: as §1

[32] = tested on: UACC-257; details: Homo sapiens, UACC-257, 48 h, read-out: growth percent
Procedure, shortened: as §2

[33] = tested on: SF-295; details: Homo sapiens, SF-295, 48 h, read-out: growth percent
Procedure, shortened: as §1

[34] = tested on: K-562; details: Homo sapiens, K562, 48 h, read-out: growth percent
Procedure, shortened: as §1

[35] = tested on: UACC-62; details: Homo sapiens, UACC-62, 48 h, read-out: growth percent
Procedure, shortened: as §2

[36] = tested on: HT29; details: Homo sapiens, HT-29, 48 h, read-out: growth percent
Procedure, shortened: as §1

[37] = tested on: CAKI-1; details: Homo sapiens, CAKI-1, 48 h, read-out: growth percent
Procedure, shortened: as §1

Row | Compound | activity at 10 µM [1] | activity at 10 µM [2] | activity at 10 µM [3] | activity at 10 µM [4] | activity at 10 µM [5] | activity at 10 µM [6] | activity at 10 µM [7] | activity at 10 µM [8] | activity at 10 µM [9] | activity at 10 µM [10] | activity at 10 µM [11] | activity at 10 µM [12] | activity at 10 µM [13] | activity at 10 µM [14] | activity at 10 µM [15] | activity at 10 µM [16] | activity at 10 µM [17] | activity at 10 µM [18] | activity at 10 µM [19] | activity at 10 µM [20] | also measured
1 | COc1cc(CNC(=O)CCCC/C=C/C(C)C)ccc1OCc1cn(-c2ccc(C)c(C)c2)nn1 [14p, (E)-N-(4-((1-(3,4-Dimethylphenyl)-1H-1,2,3-triazol-4-yl)methoxy)-3-methoxybenzyl)-8-methylnon-6-enamide] | 107% | 99.8% | 86.9% | 90.7% | 105% | 88.3% | 80.7% | 67.3% | 88.4% | 93.7% | 91% | 80.4% | 73.2% | 104% | 98.2% | 97.5% | 74.9% | 98.6% | 75.5% | 107% | activity at 10 µM [21]: 80.6%; activity at 10 µM [22]: 90.3%; activity at 10 µM [23]: 108%; activity at 10 µM [24]: 101%; activity at 10 µM [25]: 95.2%; activity at 10 µM [26]: 81.5%; activity at 10 µM [27]: 94.6%; activity at 10 µM [28]: 58.2%; activity at 10 µM [29]: 112%; activity at 10 µM [30]: 89.3%; activity at 10 µM [31]: 84.5%; activity at 10 µM [32]: 81.9%; activity at 10 µM [33]: 88.8%; activity at 10 µM [34]: 74.6%; activity at 10 µM [35]: 75.1%; activity at 10 µM [36]: 97.8%; activity at 10 µM [37]: 94.3%
2 | COc1cc(CNC(=O)CCCC/C=C/C(C)C)ccc1OCc1cn(-c2ccc(Cl)cc2)nn1 [14a, (E)-N-(4-((1-(4-Chlorophenyl)-1H-1,2,3-triazol-4-yl)methoxy)-3-methoxybenzyl)-8-methylnon-6-enamide] | 100% | 92.5% | 84.9% | 90.3% | 87.1% | 86.9% | 65.7% | 60.8% | 80.2% | 86.8% | 76.4% | 77.1% | 71% | 99.3% | 98% | 95.6% | 78.7% | 91.6% | 72.4% | 97.8% | activity at 10 µM [21]: 78.1%; activity at 10 µM [22]: 102%; activity at 10 µM [23]: 98.9%; activity at 10 µM [24]: 92.2%; activity at 10 µM [25]: 88.7%; activity at 10 µM [26]: 77.6%; activity at 10 µM [27]: 84%; activity at 10 µM [28]: 73.5%; activity at 10 µM [29]: 106%; activity at 10 µM [30]: 79.5%; activity at 10 µM [31]: 85.6%; activity at 10 µM [32]: 91.6%; activity at 10 µM [33]: 88.3%; activity at 10 µM [34]: 66.7%; activity at 10 µM [35]: 67.8%; activity at 10 µM [36]: 88.4%; activity at 10 µM [37]: 89%
